Here are results for 29 compounds from ChEMBL document CHEMBL1125296, “Structure-activity relationships associated with 3,4,5-triphenyl-1H-pyrazole-1-nonanoic acid, a nonprostanoid prostacyclin mimetic” (J Med Chem, 1992).

One assay has as its target Prostacyclin receptor (Homo sapiens, UniProt P43119). The experiment in a line: IC50 value was evaluated by measuring the displacement of [3H]iloprost from Prostaglandin I2 receptor. A digest of the protocol:
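Platelet plasma membranes (200 μg) incubated with 5 nM [3H]iloprost in 10 mM MgCl2, 1 mM EGTA, 50 mM Tris/HCl pH 7.4 at 0-4 °C for 90-120 min; diluted with ice-cold Tris buffer, rapidly filtered on GF/C, washed four times, bound radioactivity counted by scintillation; IC50 for displacement.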

A further assay is filed under the species Homo sapiens. The experiment in a line: Inhibition of ADP-induced human platelet aggregation. The format is functional, organism-based. Summed up:
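Human blood drawn into 1/10 volume 3.8% sodium citrate, spun 10 min at 140g for platelet-rich plasma; compound in DMSO added to PRP 3 min before ADP (5.86 μM); aggregation followed by Born aggregometry (Mustard modification) against vehicle controls; IC50 from dose-response curves.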

pIC50: −log10 of the molar value. Where only a bound is given, the exact number is not on record here.

Prostacyclin receptor, sequence (P43119 whole entry): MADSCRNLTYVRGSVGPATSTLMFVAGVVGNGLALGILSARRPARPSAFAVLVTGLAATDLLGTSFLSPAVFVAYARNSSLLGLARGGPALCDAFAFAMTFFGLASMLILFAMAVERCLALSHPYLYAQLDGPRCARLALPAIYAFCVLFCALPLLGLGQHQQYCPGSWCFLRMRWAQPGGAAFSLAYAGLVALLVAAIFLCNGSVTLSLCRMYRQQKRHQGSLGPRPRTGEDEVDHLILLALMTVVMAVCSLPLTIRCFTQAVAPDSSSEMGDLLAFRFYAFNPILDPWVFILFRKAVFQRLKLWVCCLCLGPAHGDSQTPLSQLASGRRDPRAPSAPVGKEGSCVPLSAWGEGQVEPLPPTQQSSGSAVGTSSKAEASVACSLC

For `O=C(O)CCCCCCCCn1cc(-c2ccccc2)c(-c2ccccc2)n1`, the pIC50 on Prostacyclin receptor is 6.46; in the assay filed under Homo sapiens, 5.35.

With `O=C(O)CCCCCCCCn1nc(-c2ccccc2)c(-c2ccccc2)c1-c1ccccc1`, the values for the pIC50 at Prostacyclin receptor and in the assay filed under Homo sapiens were 6.80 and 6.40, respectively.

On to `NC(=O)CCCCCCCCn1nc(-c2ccccc2)c(-c2ccccc2)c1-c1ccccc1`, for which, in the assay listed under Homo sapiens, the pIC50 is 4.48.

`CS(=O)(=O)NC(=O)CCCCCCCCn1nc(-c2ccccc2)c(-c2ccccc2)c1-c1ccccc1`: the pIC50 in the assay listed under Homo sapiens was 5.23.

Turning to `c1ccc(-c2nn(CCCCCCCCc3nnn[nH]3)c(-c3ccccc3)c2-c2ccccc2)cc1`, in the assay listed under Homo sapiens, the pIC50 is 5.98.

The compound `O=C(O)CCCCCCn1ncc(-c2ccccc2)c1-c1ccccc1` gave a pIC50 in the assay filed under Homo sapiens of less than 4.04.

In the case of `O=C(O)CCCCCCCCn1ncc(-c2ccccc2)c1-c1ccccc1`, the pIC50 at Prostacyclin receptor was 6.15; in the assay filed under Homo sapiens, 5.24.

Compound `O=C(O)COCCCCCCn1nc(-c2ccccc2)c(-c2ccccc2)c1-c1ccccc1` had a pIC50 in the assay filed under Homo sapiens of 6.36.

Consider `CC(C)(C)OC(=O)COCCCCCCn1nc(-c2ccccc2)c(-c2ccccc2)c1-c1ccccc1`, for which the pIC50 in the assay listed under Homo sapiens is less than 4.21.

Turning to `O=C(O)CS(=O)(=O)CCCCCCn1nc(-c2ccccc2)c(-c2ccccc2)c1-c1ccccc1`, in the assay listed under Homo sapiens, the pIC50 is 4.66.

For the compound `O=C(O)CCCCCCCCn1cc(-c2ccccc2)cn1`, the pIC50 was less than 5.00 at Prostacyclin receptor and less than 3.98 in the assay listed under Homo sapiens.

Turning to `CNC(=O)CCCCCCCCn1nc(-c2ccccc2)c(-c2ccccc2)c1-c1ccccc1`, the pIC50 in the assay listed under Homo sapiens is less than 4.17.

Regarding `O=C(O)CCCCCCCCCn1nc(-c2ccccc2)c(-c2ccccc2)c1-c1ccccc1`, the pIC50 in the assay listed under Homo sapiens was 5.26.

Turning to `O=C(O)CCCCCCCCn1nc(-c2ccccc2)cc1-c1ccccc1`, the values for the pIC50 at Prostacyclin receptor and in the assay listed under Homo sapiens were less than 5.00 and less than 4.18, respectively.

For `O=C(O)CCCCCCCCCn1ncc(-c2ccccc2)c1-c1ccccc1`, the pIC50 in the assay filed under Homo sapiens is less than 4.09.

For `O=C(O)CCCCCCCCCCn1nc(-c2ccccc2)c(-c2ccccc2)c1-c1ccccc1`, the pIC50 in the assay listed under Homo sapiens was 4.73.

In turn, `O=C(O)CCCCCCCn1nc(-c2ccccc2)c(-c2ccccc2)c1-c1ccccc1` showed a pIC50 in the assay filed under Homo sapiens of 5.47.

In turn, `O=C(O)CSCCCCCCn1nc(-c2ccccc2)c(-c2ccccc2)c1-c1ccccc1` had a pIC50 in the assay filed under Homo sapiens of 6.06.

For `O=C(O)CCCCCCCCCn1cc(-c2ccccc2)c(-c2ccccc2)n1`, in the assay listed under Homo sapiens, the pIC50 is less than 4.09.

In the assay filed under Homo sapiens, `O=C(O)C[S+]([O-])CCCCCCn1nc(-c2ccccc2)c(-c2ccccc2)c1-c1ccccc1` (stereo not given) gave a pIC50 of 5.19.

The compound `CCc1c(-c2ccccc2)nn(CCCCCCCCC(=O)O)c1-c1ccccc1` had a negative logarithm of the IC50 (pIC50) in the assay filed under Homo sapiens of less than 4.10.

The compound `O=C(O)CCCCCCn1cc(-c2ccccc2)c(-c2ccccc2)n1` gave a pIC50 in the assay listed under Homo sapiens of less than 4.04.

Compound `O=C(O)CCCCCCn1nc(-c2ccccc2)c(-c2ccccc2)c1-c1ccccc1` had a pIC50 in the assay filed under Homo sapiens of 4.65.

Regarding `O=C(O)CCCCCn1nc(-c2ccccc2)c(-c2ccccc2)c1-c1ccccc1`, the pIC50 in the assay filed under Homo sapiens was less than 4.11.

Compound `O=C(O)CCCCCCCCn1nc(-c2ccccc2)c(Cc2ccccc2)c1-c1ccccc1` had a pIC50 in the assay listed under Homo sapiens of less than 4.17.

`COC(=O)CCCCCCCCn1nc(-c2ccccc2)c(-c2ccccc2)c1-c1ccccc1` had a pIC50 in the assay listed under Homo sapiens of 5.37.

`O=C(O)CCCCCCCn1cc(-c2ccccc2)c(-c2ccccc2)n1` had a pIC50 in the assay listed under Homo sapiens of less than 4.07.

Take `O=C(O)CCCCCCCn1ncc(-c2ccccc2)c1-c1ccccc1`: the pIC50 is 6.80 at Prostacyclin receptor and 5.82 in the assay listed under Homo sapiens.

The compound `N#CCCCCCCCCn1nc(-c2ccccc2)c(-c2ccccc2)c1-c1ccccc1` showed a pIC50 in the assay listed under Homo sapiens of less than 4.14.

A word on the pIC50: it is the IC50 on a negative log10 scale, so that one unit is a factor of ten. High values mean a small IC50, low ones a large IC50.
